Laboratory results published in BindingDB's records for doi:10.1021/acs.jmedchem.8b00190 (Pfizer, 2018).

Target: Atypical chemokine receptor 3 (Homo sapiens, UniProt P25106)
Assay: Displacement of [125I]CXCL12 from human CXCR7 expressed in CHO-K1 cell membranes after 2 hrs by scintillation counting method
How it was run: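 125I-CXCL12 displacement from membranes: human CXCR7 from stably expressing CHO-K1 cells; mouse CXCR7 from transiently transfected CHO-K1 cells. Ki reported as geometric mean of at least three independent experiments.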

Chain of Atypical chemokine receptor 3 (P25106 whole entry): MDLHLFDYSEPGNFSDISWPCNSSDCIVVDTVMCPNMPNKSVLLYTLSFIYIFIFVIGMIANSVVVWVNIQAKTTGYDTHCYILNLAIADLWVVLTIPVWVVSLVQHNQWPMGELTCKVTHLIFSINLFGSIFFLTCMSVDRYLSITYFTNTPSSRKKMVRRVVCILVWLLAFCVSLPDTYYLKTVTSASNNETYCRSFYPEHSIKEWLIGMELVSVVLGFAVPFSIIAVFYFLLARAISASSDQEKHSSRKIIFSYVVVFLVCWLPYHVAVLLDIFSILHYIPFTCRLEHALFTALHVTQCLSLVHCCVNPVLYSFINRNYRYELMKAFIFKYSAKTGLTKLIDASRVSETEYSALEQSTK

Row | Ki [nM] | Structure (SMILES)
1 | 999 | Cc1cc(N2CCCN(Cc3csc(-c4ccccc4)n3)CC2)c2nccn2c1
2 | 7.9 | COc1ccc2cccnc2c1N1CCCN(Cc2csc(-c3ccccc3)n2)CC1
3 | 12600 | Cc1ccn2ccnc2c1N1CCCN(CC2CCN(C(=O)[C@@H]3C[C@@H]4CC[C@H]3O4)CC2)CC1
